# CAL PDZ FP-1: CAL PDZ (human) peptide binding inhibition; Q9HD26; purified CAL PDZ, TMR-peptide fluorescence polarization, 1 h; inhibition, % at 24.9 µM; 300,000 tested, 0.92% active;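 active means mean inhibition of at least 30% with at least half of replicates also reaching 30%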;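 further: 0% = DMSO neutral control and 100% = excess unlabeled competitor peptide PRC23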
# DDE Tn6 FP inh: inhibitors of Tn6 peptide binding to human fibrin DD(E). 370,000 tested, 0.21% active. inhibition, % at 8.3 µM. AID 720509. Fibrin DD(E) TRITC-Tn6 fluorescence polarization displacement. P02675;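 active means inhibition above a per-campaign cutoff: mean of compounds within control limits plus 3 SD, cut at about 15% in these data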;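 further: 0% = median of all compound wells on the plate and 100% = blocking peptide control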
# DDE Tn7 FP inh: disrupts Tn7 cyclic peptide binding to fibrin D-Dimer-E complex; P02675; FP displacement of FITC-Tn7 peptide from fibrin DD(E); 0% = median of compound wells per plate; inhibition, % at 8.3 µM; 370,000 tested, 0.13% active;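 active means inhibition above the mean of compounds falling within the control limits plus 3 SD of them, cut at about 14% in these data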;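 further: 0% = plate median of compound wells and 100% = 10 µM Aha-Tn7 peptide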
#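 System: human fibrin DD(E); quantity: Fibrin-DD(E) at 2 µM final; also added: fluorescent Tn7 probe at 0.1 µM; compound dosing: single nominal test concentration of 8.3 µM per compound; schedule: 10 min preincubation, 3 h with tracer, room temperature; detection: fluorescence polarization of the labelled Tn7 tracer; repeats: one replicate per compound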
# ARNT TACC3 PPI: ARNT/TACC3 interaction disruption; 390,000 tested, 0.66% active; Q9Y6A5; AlphaScreen His-ARNT PAS-B/GST-TACC3 binding, luminescence; TACC3 fragment carries E629A point mutation; inhibition, % at 9.99 µM; AID 623870;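 active means mean inhibition of replicates at least 50% and at least half of replicates each reaching 50%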;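 further: 0% = complete ARNT plus TACC3 wells and 100% = ARNT alone without TACC3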
# GRK2 inh: blocks RNA aptamer binding to human GRK2; P25098; 330,000 tested, 0.59% active; bead flow cytometry, FAM-aptamer displacement from GRK2; inhibition of aptamer binding, % at 10 µM;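 active means inhibition of aptamer binding above 40%, roughly 3 SD of noise, on plates passing a quality check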;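 further: median bead fluorescence of bound FAM aptamer so fluorescent compounds give negative values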
# Target sequence (P25098 whole entry, looked up): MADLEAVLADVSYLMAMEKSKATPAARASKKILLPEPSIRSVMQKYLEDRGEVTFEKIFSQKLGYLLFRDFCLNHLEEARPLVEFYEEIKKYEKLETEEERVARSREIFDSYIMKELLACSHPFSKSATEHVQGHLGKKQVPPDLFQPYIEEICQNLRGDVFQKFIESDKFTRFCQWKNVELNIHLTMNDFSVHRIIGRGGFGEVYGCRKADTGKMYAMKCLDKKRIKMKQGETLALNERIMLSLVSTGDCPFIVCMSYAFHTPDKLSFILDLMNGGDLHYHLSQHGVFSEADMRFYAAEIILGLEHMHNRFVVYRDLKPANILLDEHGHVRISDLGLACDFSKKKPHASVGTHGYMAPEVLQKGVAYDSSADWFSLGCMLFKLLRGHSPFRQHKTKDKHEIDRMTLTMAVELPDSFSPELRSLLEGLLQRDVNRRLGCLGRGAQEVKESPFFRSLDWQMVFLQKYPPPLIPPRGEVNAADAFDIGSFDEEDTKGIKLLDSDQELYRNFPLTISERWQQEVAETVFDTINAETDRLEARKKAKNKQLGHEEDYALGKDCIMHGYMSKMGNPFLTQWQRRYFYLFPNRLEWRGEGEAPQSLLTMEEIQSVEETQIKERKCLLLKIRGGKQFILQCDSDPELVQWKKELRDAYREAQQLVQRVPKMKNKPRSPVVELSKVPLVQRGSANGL
# CAL PDZ FP-2: human CAL PDZ-peptide interaction inhibition; purified CAL PDZ, TMR-peptide fluorescence polarization, 1 h; inhibition, % at 20 µM; 330,000 tested, 0.02% active;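 active means highest replicate inhibition of at least 40%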;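 further: plate controls were DMSO neutral control wells for no effect and unlabeled competitor peptide control wells for full effect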
#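 Control set: unlabelled peptide and DMSO controls / Material: purified CerCALP PDZ construct / Timing: 1 h incubation at room temperature before polarization reading / Doses: 20 µM, one dose / Detection: fluorescence polarization (mP)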
# GRK2 inh confirm: human GRK2 inhibition confirmation, cherry pick 1; aptamer displacement, % at 10 µM; 2,000 tested, 4% active; bead-bound GRK2, FAM-aptamer displacement, flow cytometry; shares compounds with GRK2 inh;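 active means aptamer displacement above 40%, near three times the noise of non-fluorescent compounds, on plates passing quality checks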;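 further: negative values mostly reflect intrinsic compound fluorescence rather than true enhancement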
# FAM quench CP1: counter-screen for GRK2 aptamer inhibitors: fluorescent aptamer quenchers; shares compounds with GRK2 inh; Carboxyfluorescein RNA aptamer on beads, flow cytometry quenching; active compounds read low; fluorescence response (% of DMSO), % at 10 µM; 2,000 tested, under 10 active; AID 504580;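 active means compounds that quench the bead-bound fluorescent RNA probe, cutting fluorescence to under half of the solvent control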;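 further: counterscreen run without GRK2 so only probe quenching by compound is measured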
# GRK2 CP2: human GRK2 inhibition confirmation, cherry pick 2; shares compounds with GRK2 inh; bead-bound GRK2, FAM-aptamer displacement, flow cytometry; inhibition of aptamer binding, % at 10 µM; 360 tested, under 10 active;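 active means inhibition of aptamer binding above 40%, about triple the noise seen with nonglowing compounds, on plates passing quality control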;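 further: negative values mostly come from compounds that fluoresce themselves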
# FAM quench SP: counter-screen for GRK2 binding hits: quenchers of fluorescent RNA aptamer; shares compounds with GRK2 inh; carboxyfluorescein RNA aptamer beads, flow cytometry quenching; active compounds read low; fluorescence response vs DMSO, % at 10 µM; 360 tested, under 10 active; AID 588494;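 active means response vs DMSO under 50%, meaning signal dropped by over half, treated as fluorescence quencher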;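 further: labelled aptamer on streptavidin beads without GRK2 as a quench counter-screen; 100% = bead fluorescence of DMSO wells and lower means quenching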
# The depositor's hits bear a star; i = inactive; . = no result given. Sampled rows, rich in hits. Any-hit rate of the full collection: about 1.8%.
SMILES,CAL PDZ FP-1,DDE Tn6 FP inh,DDE Tn7 FP inh,ARNT TACC3 PPI,GRK2 inh,CAL PDZ FP-2,GRK2 inh confirm,FAM quench CP1,others
COc1cc(NC(=O)c2cccs2)c(OC)cc1NC(=O)CCC(=O)Nc1cccc2ncccc12,-5.0,2.8,6.7,13.6,0.0,-0.3,.,.,
O=C(Nc1ccccc1)c1ccc(CN2CCc3ccccc3C2)cc1,5.3,2.2,3.5,-3.8,100.0*,0.8,.,.,GRK2 CP2=-14.0;FAM quench SP=98.0
Cc1cc(NC(=O)CCCn2cnc([N+](=O)[O-])n2)no1,-7.1,1.2,2.5,-2.3,0.0,-1.2,.,.,
C[C@]12c3[nH]c4ccccc4c3CCN1C(=O)C(CC(=O)NCCc1ccccn1)C[C@@H]2C(=O)N1CCCCC1 (stereo partly drawn),-5.1,6.3,9.3,-2.4,4.0,-0.5,.,.,
O=C(NN1C(=O)/C(=C/c2cccc(O)c2)SC1=S)c1ccccc1O,5.5,-1.1,5.4,25.5,4.0,-1.9,.,.,
Cc1cc(C)cc(Nc2c(F)c(F)c(F)c(F)c2C(=O)O)c1,-6.1,2.7,-4.8,4.8,89.0*,-0.8,-2.3,89.2,
C[C@H](CO)N1C[C@H](C)[C@@H](CN(C)Cc2ccc(C(=O)Nc3ccccc3N)cc2)Oc2c(NC(=O)c3cnccn3)cccc2C1=O,.,.,.,2.1,.,.,.,.,
O=C(CCS(=O)(=O)c1ccccc1)Nc1nnc(C(F)(F)F)s1,.,-0.6,-9.8,2.4,25.0,0.0,8.8,101.8,
COc1ccc(NC(=S)N(CCN2CCOCC2)Cc2cc3cc4c(cc3[nH]c2=O)OCO4)cc1,.,1.5,-1.2,.,1.0,.,.,.,
O=C1CN(C(=O)COc2c(F)c(F)cc(F)c2F)c2ccccc2N1,-3.1,-2.1,-0.7,0.0,2.0,-3.3,.,.,
OC(c1cccc(OCc2ccccc2)c1)c1nnc(-c2ccccc2)o1 (stereo not drawn),.,-6.4,2.9,-0.3,0.0,-1.8,-1.1,94.8,
Cc1[nH]c2ccccc2c1NC(=O)CN1CCN(c2cccc(C(F)(F)F)c2)CC1,-2.9,-4.7,3.2,.,74.0*,-1.2,-3.5,97.8,
CC(=O)c1ccc(-n2c(-c3cc(-c4ccco4)[nH]n3)n[nH]c2=S)cc1,11.1,10.7,4.1,2.7,6.0,-0.9,.,.,
Cc1noc(C)c1NC(=O)N(C)C[C@@H]1Oc2c(NC(=O)C3CCCCC3)cccc2C(=O)N([C@H](C)CO)C[C@H]1C,.,.,.,-6.5,.,.,.,.,
O=C(C[C@@H]1C[C@@H]2c3cc(NC(=O)CC4CC4)ccc3O[C@@H]2[C@@H](CO)O1)NCc1ccccc1,.,.,.,-5.7,.,.,.,.,
Cc1ccc2nc(SCC(=O)c3c[nH]c4ccccc34)[nH]c2c1,-1.1,-1.7,-0.3,-1.0,58.0*,-1.2,-0.6,106.9,
CCc1ccc(C(c2ccc(CC)cc2)C(Cl)Cl)cc1,-1.4,8.1,-12.4,.,0.0,-0.3,.,.,
CCCCSCCCNC(=O)c1ccc2c(c1)N(CC)C(=O)c1ccccc1S2=O (stereo not drawn),-6.7,-0.3,-0.5,-3.7,47.0*,-1.3,.,.,GRK2 CP2=9.4;FAM quench SP=100.0
COc1ccc(CC(=O)NC2CC(C)(C)NC(C)(C)C2)cc1,.,7.6,6.0,-1.9,42.0*,-0.1,-0.4,99.5,
Cc1c(NC(=O)c2ccco2)cccc1-c1nc2cccnc2s1,-7.4,2.7,5.7,-5.7,46.0*,-0.1,-0.5,97.9,
COC(=O)C[C@H]1C=C[C@H](NC(=O)c2ccccc2)[C@H](CO)O1,.,.,.,-30.3,.,.,.,.,
Cc1cc(N2CCN(C)CC2)nc2ccc(NC(=O)CCC(=O)NCCCOC(C)C)cc12,1.5,-4.5,-5.7,.,93.0*,-2.3,-0.1,100.2,
CCC(C)Nc1nc2c(c(=O)[nH]c(=O)n2C)n1CCC(C)C (stereo not drawn),0.2,-4.3,6.6,-3.0,52.0*,0.3,0.2,101.3,
COc1ccccc1-c1noc2c1C(=O)N(Cc1cn(Cc3ccccc3)nn1)CC2,.,5.8,2.2,.,.,.,.,.,
CSCC[C@H](NC(=O)[C@H](Cc1ccccc1)n1c(=O)[nH]c2ccccc2c1=O)C(=O)N[C@@H](Cc1ccccc1)C(=O)O,1.0,2.5,-1.3,-15.4,0.0,-0.9,.,.,
SMILES,CAL PDZ FP-1,DDE Tn6 FP inh,DDE Tn7 FP inh,ARNT TACC3 PPI,GRK2 inh,CAL PDZ FP-2,GRK2 inh confirm,FAM quench CP1,others
Cc1ccc(NC2=NC(C(=O)Nc3ccc(C)c(C)c3)CC(=O)N2)cc1 (stereo not drawn),-1.1,4.7,-4.0,1.0,0.0,-0.6,-2.5,102.3,
C[C@H](CO)N1C[C@H](C)[C@@H](CN(C)Cc2cccnc2)Oc2ncc(C#CCc3ccccc3)cc2C1=O,.,.,.,1.9,.,.,.,.,
Cc1ccc2c(cnn2C(=O)CCC(=O)N2CCCCC2C)c1 (stereo not drawn),.,-1.1,6.2,-6.2,1.0,-1.3,.,.,
COCc1nnc(NC(=O)c2cccc(NC(=O)C(C)C)c2)s1,-2.4,2.3,3.7,-7.3,0.0,2.1,.,.,
COc1ccc(Cc2nnc(NC(=O)CS(=O)(=O)c3ccc(C)cc3)s2)cc1OC,2.4,-9.4,-4.3,.,2.0,-1.4,.,.,
CC1(C)NC(=O)N(CC(=O)OCC(=O)c2ccc(Br)s2)C1=O,2.3,-5.6,0.8,1.1,1.0,-1.4,.,.,
COc1cc(NC(=O)N2CCc3nc(NCc4cccc(Oc5ccccc5)c4)ncc3C2)cc(OC)c1OC,.,-7.4,-2.0,.,.,.,.,.,
C/C=C/c1ccc2c(c1)O[C@@H](CN(C)C(=O)Nc1ccccc1)[C@@H](C)CN([C@@H](C)CO)S2(=O)=O,.,.,.,8.0,.,.,.,.,
CSCC(=O)N1CCc2ccc(NC(=O)c3ccccc3Cl)cc2C1,7.5,-1.5,2.6,20.0,0.0,-2.5,.,.,
C#CCOCCOCCOCCNc1nc(N2CCN(C(=O)[C@H](CCCCN)n3cc(CN)nn3)CC2)nc(N2CCN(C(=O)[C@H](CCCCN)n3cc([C@@H](N)CC(N)=O)nn3)CC2)n1,0.7,-1.5,7.0,35.9,.,0.8,.,.,
COc1ccc(N2CCN(C(=O)CCCOc3cc(=O)n(C)c4ccccc34)CC2)cc1,-1.8,-4.8,1.2,-10.8,56.0*,-0.7,-1.3,98.6,
Cc1ccc(N2CC(C(=O)Nc3cccc(C(=O)NC4CC4)c3)CC2=O)cc1 (stereo not drawn),-2.9,0.9,4.8,35.6,6.0,-1.6,5.6,97.9,

# From PubChem
